target: T1, C-C chemokine receptor type 3 (Homo sapiens, UniProt P51677); test: Binding affinity measured for human C-C chemokine receptor type 3 expressed on human K562 cell membrane; assay type: cell membranes
T1 sequence (P51677 whole entry): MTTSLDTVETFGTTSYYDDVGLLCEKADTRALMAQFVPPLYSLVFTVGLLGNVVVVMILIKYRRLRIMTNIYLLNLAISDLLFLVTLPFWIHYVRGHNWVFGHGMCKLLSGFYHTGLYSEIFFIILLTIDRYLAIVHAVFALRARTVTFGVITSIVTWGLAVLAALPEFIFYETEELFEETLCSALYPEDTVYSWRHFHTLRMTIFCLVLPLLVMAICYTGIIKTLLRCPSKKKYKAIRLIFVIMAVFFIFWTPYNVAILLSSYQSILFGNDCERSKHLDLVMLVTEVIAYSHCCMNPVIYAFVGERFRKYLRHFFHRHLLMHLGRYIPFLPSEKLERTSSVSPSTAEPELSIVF
Outline: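 Membranes from K562 cells transfected with human CCR3 (disrupted by nitrogen decompression, spun 40,000g, 4 °C, 1 h), 0.5–5 µg protein/well. SPA with WGA-coated PVT beads and 125I-rh eotaxin-1. Compounds added as DMSO dilutions, incubated 2 h. Buffer: 25 mM HEPES, 25 mM MgCl2, 1 mM CaCl2, 0.1% BSA. Unlabelled rh eotaxin defined nonspecific binding. Ki obtained by iterative mass-action fitting.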

| SMILES | Ki [nM] |
| --- | --- |
| CCc1ccccc1/C=C1\CCn2c1nc1ccccc1c2=N | 360 |
| Fc1ccc(/C=C2\CCN3Cc4ccccc4N=C23)c(Cl)c1 | 930 |
| CCC1C/C(=C\c2ccccc2Cl)C2=Nc3ccccc3CN21 (stereo unspecified) | 140 |
| Clc1ccc(/C=C2\CCN3Cc4ccccc4N=C23)cc1Cl | 720 |
| N=c1c2c3c(sc2nc2n1CC/C2=C\c1ccccc1Br)CCCC3 | 350 |
| CCCCC1C/C(=C\c2ccccc2Br)C2=Nc3ccccc3CN21 (stereo unspecified) | 250 |
| N#C/N=c1/c2ccccc2nc2n1CC/C2=C\c1ccccc1Br | 6100 |
| FC(F)(F)c1ccccc1/C=C1\CCN2Cc3ccccc3N=C12 | 1600 |
| C(=C1/CCN2Cc3ccccc3N=C12)/c1ccccc1-c1ccccc1 | 2900 |
| CCOc1ccccc1/C=C1\CCN2Cc3ccccc3N=C12 | 4500 |
| Brc1ccccc1/C=C1\CCN2Cc3ccccc3N=C12 | 90 |
| Clc1ccc(/C=C2\CCN3Cc4ccccc4N=C23)c(Cl)c1 | 1700 |
| N=c1c2ccccc2nc2n1CC/C2=C\c1ccccc1I | 76 |
| Cc1oc2nc3n(c(=N)c2c1C)CC/C3=C\c1ccccc1Br | 270 |
| COc1ccc(/C=C2\CCn3c2nc2ccccc2c3=N)cc1 | 3900 |
| N=c1c2c(C3CC3)csc2nc2n1CC/C2=C\c1ccccc1Br | 290 |

| SMILES | Ki [nM] |
| --- | --- |
| N=c1c2nc[nH]c2nc2n1CC/C2=C\c1ccccc1Br | 830 |
| FC(F)(F)Oc1ccccc1/C=C1\CCN2Cc3ccccc3N=C12 | 3200 |
| Clc1cccc(Cl)c1/C=C1\CCN2Cc3ccccc3N=C12 | 1800 |
| Cc1sc2nc3n(c(=N)c2c1C)CC/C3=C\c1ccccc1Br | 260 |
| N=c1c2cccnc2nc2n1CC/C2=C\c1ccccc1Br | 820 |
| C/N=c1/c2ccccc2nc2n1CC/C2=C\c1ccccc1Br | 310 |
| Fc1ccccc1/C=C1\CCN2Cc3ccccc3N=C12 | 1400 |
| N=c1c2ccsc2nc2n1CC/C2=C\c1ccccc1Br | 28 |
| CC(C)(C)c1csc2nc3n(c(=N)c12)CC/C3=C\c1ccccc1Br | 1200 |
| N=c1c2ccccc2nc2n1CC/C2=C\c1ccccc1Br | 28 |
| N=c1c2ccccc2nc2n1CC/C2=C\c1ccccc1Cl | 35 |
| Fc1ccc(C2C/C(=C\c3ccccc3Br)C3=Nc4ccccc4CN32)cc1 (stereo unspecified) | 7900 |
| Clc1ccccc1/C=C1\CCN2Cc3ccccc3N=C12 | 110 |
| CCc1ccccc1/C=C1\CCN2Cc3ccccc3N=C12 | 1400 |
| CN(C)c1ccc(/C=C2\CCN3Cc4ccccc4N=C23)c(Cl)c1 | 1400 |
